ChEMBL document CHEMBL1141152, “Efficient transfection of DNA by liposomes formulated with cationic gemini amphiphiles” (2005)

Columns and labels:
Format in all cases: functional, Rattus norvegicus
[1] = Percentage survived cells of LA7 cell line done for 6 hr with compound (42.5 uM) in trypan blue exclusion dye test
Procedure, shortened: (§1)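 LA7 rat mammary adenocarcinoma cells grown in DMEM with 10% FCS, penicillin/streptomycin, insulin and hydrocortisone (50 ng/mL each). Exposed 6 h to DMPC/cationic amphiphile liposomes (1/1; doubled amphiphile for single-headgroup surfactant), concentrations 425 μM to 8.5 μM; medium then replaced. Viability by Trypan blue exclusion 24 h later, counting unstained cells. Duplicates, at least five times; typical experiment shown.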

[2] = Percentage survived cells of LA7 cell line done for 6 hr with compound (21.3 uM) in trypan blue exclusion dye test; procedure, shortened: as §1
[3] = Percentage survived cells of LA7 cell line done for 6 hr with compound (85 uM) in trypan blue exclusion dye test; procedure, shortened: as §1
[4] = Percentage survived cells of LA7 cell line done for 6 hr with compound (8.5 uM) in trypan blue exclusion dye test; procedure, shortened: as §1
[5] = Percentage survived cells of LA7 cell line done for 6 hr with compound (213 uM) in trypan blue exclusion dye test; procedure, shortened: as §1

SMILES	Survival [1] [%]	Survival [2] [%]	Survival [3] [%]	Survival [4] [%]	Survival [5] [%]
CCCCCCCCCCCCCCCC[N+](C)(C)CCOC.[Br-]	100	100	80	100	50
CCCCCCCCCCCCCCCC[N+](C)(C)CCCC[N+](C)(C)CCCCCCCCCCCCCCCC.[Br-].[Br-] [CATIONIC AMPHIPHILE]	100	100	80	100	50
CCCCCCCCCCCCCCCC[N+](C)(C)C[C@@H](OC)[C@@H](C[N+](C)(C)CCCCCCCCCCCCCCCC)OC.[Br-].[Br-] [CATIONIC AMPHIPHILE]				100	
CCCCCCCCCCCCCCCC[N+](C)(C)C[C@H](OC)[C@@H](C[N+](C)(C)CCCCCCCCCCCCCCCC)OC.[Br-].[Br-] [CATIONIC AMPHIPHILE]	30	80		100	
CCCCCCCCCCCCCCCC[N+](C)(C)C[C@H](OC)[C@H](C[N+](C)(C)CCCCCCCCCCCCCCCC)OC.[Br-].[Br-] [CATIONIC AMPHIPHILE]	10	90		100	
